Measured values gathered from unrelated publications.
Protocols differ between the studies behind these lines.
Organism: Staphylococcus aureus
Read-out: microbial growth

Structure (SMILES) | test | system | conditions | MIC
C/C(=C\c1ccc(O)cc1)C(=O)Nc1ccc(C(=O)N[C@@H](CC(N)=O)C(=O)Nc2ccc(C(=O)Nc3ccc(C(=O)Nc4ccc(C(=O)O)cc4)c(O)c3OC(C)C)cc2)cc1 |  | ATCC29213 |  | 0.25 µg/mL
NCCCC[C@H](N)C(=O)Nc1ccc(-n2nc(C(F)(F)F)cc2-c2ccc3c(ccc4ccccc43)c2)cc1 | broth dilution | ATCC29213 | 24 h | 4 µg/mL
CC(C)Oc1c(NC(=O)c2ccc(NC(=O)[C@H](CC(N)=O)NC(=O)c3ccc(NC(=O)c4ccc(C#N)cn4)cc3)cc2)ccc(C(=O)Nc2ccc(C(=O)O)cc2)c1O |  | ATCC29213 |  | ≤ 0.03 µg/mL
Clc1ccccc1NCc1ccc(Oc2ccccn2)cc1 |  |  |  | 1.6 µg/mL
CC(C)Oc1c(NC(=O)c2ccc(NC(=O)[C@H](CC(N)=O)NC(=O)c3ccc(NC(=O)c4ccc([N+](=O)[O-])c5cccnc45)cc3)cc2)ccc(C(=O)Nc2ccc(C(=O)O)cc2)c1O |  | ATCC29213 |  | > 64 µg/mL
Clc1ccc(NCc2ccc(Oc3ccccn3)cc2)cc1 |  |  |  | > 3.1 µg/mL
C[n+]1c(/C=C/c2c[nH]c3ccccc23)cc(/C=C2\Sc3ccccc3N2CCCN2CCOCC2)c2ccccc21.[I-] | broth dilution | ATCCBAA44 |  | 8 µg/mL
COc1cc2c(Nc3ccc(NC(=O)c4ccccc4)cc3)ncnc2cc1OCCCN1CCOCC1 |  | NCTC8325 |  | > 30 µM
CCCCCCCCCCCC(=O)Oc1c(C)c(O)c(C(=O)/C=C/c2ccccc2)c(OC)c1C | broth dilution | ATCC25923 |  | 5000 µg/mL
O=C(Nc1ccc2c(c1)OC(F)(F)O2)NC12CC3CC(CC(C3)C1)C2 |  | NCTC8325 |  | > 100 µM
COc1ccc2c(c1)CCc1c(C(=O)NCCc3nc4cc(C)ccc4[nH]3)n[nH]c1-2 |  |  |  | > 128 µg/mL
C/C=C(\C)c1cc(OC(=O)c2c(O)c(C)c(O)c(Cl)c2/C(C)=C/C)c(C)c(O)c1C(=O)O | broth dilution | 6917 |  | > 64 µg/mL
CSc1ccc(/C=C/c2cc(/C=C3\Sc4ccccc4N3CCCN3CCCC3)c3ccccc3[n+]2C)cc1.[I-] | broth dilution | ATCCBAA44 |  | 32 µg/mL
O=C(CCCN1CCC(O)(c2ccc(Cl)cc2)CC1)c1ccc(Br)cc1 |  |  |  | > 128 µg/mL
COc1ccc(-c2nc3ccc(C)cc3[nH]2)cc1O | broth dilution | ATCC29213 MSSA |  | 64 µg/mL
CN[C@H](CC(C)C)C(=O)N[C@H]1C(=O)N[C@@H](CC(N)=O)C(=O)N[C@H]2C(=O)N[C@H]3C(=O)N[C@H](C(=O)N[C@H](C(=O)O)c4cc(O)cc(O)c4-c4cc3ccc4O)[C@H](O)c3ccc(c(Cl)c3)Oc3cc2cc(c3O[C@@H]2O[C@H](CO)[C@@H](O)[C@H](O)[C@H]2O[C@H]2C[C@](C)(N)[C@H](O)[C@H](C)O2)Oc2ccc(cc2Cl)[C@H]1O | broth dilution | ATCC25923 |  | 0.98 µg/mL
CC1(C(=O)O)CCC(C(=O)Nc2ccc(Nc3ccccc3)cc2)C1(C)C (stereo not shown) |  |  |  | > 128 µg/mL
COc1cc(Cc2cnc(N)nc2N)cc(OC)c1OC | broth dilution |  | 24 h | 2 µg/mL
COc1c(C(=O)Nc2ccc(C(=O)O)cc2)ccc2nc(-c3cc(NC(=O)C(CC(N)=O)NC(=O)c4ccc(NC(=O)c5ccc(C#N)cc5)cc4)cn3C)[nH]c12 (stereo not shown) |  | ATCC29213 |  | > 64 µg/mL
C/C=C(\C)c1cc(O)c(C)c(OC(=O)c2c(C)cc(O)c(Cl)c2O)c1 | broth dilution | 16339 |  | 16 µg/mL

Structure (SMILES) | test | system | conditions | MIC
CCOc1ccc(-c2nc3cc(-c4nc5cc(N6CCN(C)CC6)ccc5[nH]4)ccc3[nH]2)cc1 | broth dilution | 33591 | 24 h | 2 to 4 µg/mL
O=C(Nc1ccc(OC(F)(F)F)cc1)c1sccc1NCc1ccnc2ccccc12 |  | NCTC8325 |  | > 30 µM
O=C(CCc1ccc(O)c(O)c1)NCCCCCCCC[P+](c1ccccc1)(c1ccccc1)c1ccccc1.[Br-] | broth dilution | ATCC43300 MRSA | 18 h | > 32 µg/mL
O=C(O)c1cn(C2CC2)c2cc(N3CCNCC3)c(F)cc2c1=O | broth dilution | ATCC43300 |  | 0.24 µg/mL
O=C(O)c1ccc(Nc2ncc3c(n2)-c2ccc(Cl)cc2C(c2c(F)cccc2F)=NC3)cc1 |  | NCTC8325 |  | > 30 µM
CC[C@H]1OC(=O)[C@H](C)[C@@H](O[C@H]2C[C@@](C)(OC)[C@@H](O)[C@H](C)O2)[C@H](C)[C@@H](O[C@@H]2O[C@H](C)C[C@H](N(C)C)[C@H]2O)[C@](C)(O)C[C@@H](C)C(=O)[C@H](C)[C@@H](O)[C@]1(C)O | broth dilution | 25923 |  | 0.59 µM
COc1ccc(-c2nc3ccccc3[nH]2)cc1O | broth dilution | ATCC29213 MSSA |  | 128 µg/mL
CNC(=O)c1ccc(NC(=O)Nc2ccc(Cl)c(C(F)(F)F)c2)cc1 |  | NCTC8325 | 24 h | 30 µM
Cc1ccc(C)n1-c1ccc(-c2nnc(S)s2)cc1 | broth dilution | ATCC11632 | 18 h | 1 µg/mL
O=C1NN=C(N=Cc2ccc(O)c(O)c2)C1=NNn1c(-c2ccccc2)nc2ccccc2c1=O | broth dilution |  | 24 h | 107 µM
O=C(CCCCCCCCCC[P+](c1ccccc1)(c1ccccc1)c1ccccc1)Nc1cc(O)c(O)c(O)c1.[Br-] | broth dilution | ATCC43300 MRSA | 18 h | 2 µg/mL
CO[C@H]1/C=C/O[C@@]2(C)Oc3c(C)c(O)c4c(O)c(c(/C=N/N5CCN(C)CC5)c(O)c4c3C2=O)NC(=O)/C(C)=C\C=C\[C@H](C)[C@H](O)[C@@H](C)[C@@H](O)[C@@H](C)[C@H](OC(C)=O)[C@@H]1C | broth dilution | ATCC29213 | 24 h | 0.0078 µg/mL
OCCn1cc(-c2cnc3nnn(Cc4ccc5ncccc5c4)c3n2)cn1 |  | NCTC8325 |  | > 30 µM
C/C=C(\C)c1cc(OC(=O)c2c(C)c(Cl)c(O)c(Cl)c2O)c(C)c(O)c1C(=O)O | broth dilution | 745524 |  | 64 µg/mL
CSc1ccc(-c2nc3ccccc3[nH]2)cc1 | broth dilution | ATCC29213 MSSA |  | 16 µg/mL
COc1cccc(OC)c1C(=O)N[C@@H]1C(=O)N2[C@@H]1SC(C)(C)[C@@H]2C(=O)O | broth dilution | 25923 |  | 3.13 µM
Cc1nc(N)sc1-c1ccnc(Nc2ccc(N3CCOCC3)cc2)n1 |  | NCTC8325 |  | > 30 µM
CCn1cc(C(=O)O)c(=O)c2cc(F)c(N3CCNCC3)cc21 |  | MRSA |  | 250 µg/mL
CCCCCCC#Cc1cncc(-c2nnc(SCc3ccc(C#N)cc3)n2C)c1 |  | MRSA | drug-resistant strain | ≥ 20 µg/mL
Cc1ccc2nc(-c3ccc(F)cc3)n(Cc3ccccc3)c2c1 | broth dilution | ATCC29213 MSSA |  | 64 µg/mL

Structure (SMILES) | test | system | conditions | MIC
CCn1cc(C(=O)O)c(=O)c2cc(F)c(N3CCNCC3)cc21 | broth dilution | ATCC6538 |  | 2 µM
Cc1ccc(C)n1-c1ccc(-c2nnc(-c3ccc(O)cc3)[nH]2)cc1 | broth dilution | ATCC11632 | 18 h | 8 µg/mL
Cc1ccc2nc(-c3ccco3)n(Cc3ccccc3)c2c1 | broth dilution | ATCC29213 MSSA |  | 128 µg/mL
O=C(O)CN1C(=O)/C(=C/c2ccc(-c3ccc(N(c4ccccc4)c4ccccc4)cc3)cc2)NC1=S | broth dilution | ATCC43300 |  | 1.95 µg/mL
C/C=C(\C)c1cc(O)c(C)c(OC(=O)c2c(C)c(Cl)c(O)c(Cl)c2O)c1 | broth dilution | 16162 |  | 2 µg/mL
O=C(O)CN1C(=O)/C(=C/c2c3ccccc3c(-c3ccc(N(c4ccccc4)c4ccccc4)cc3)c3ccccc23)NC1=S | broth dilution | ATCC25923 |  | > 1000 µg/mL
CCOc1ccc(-c2nc3ccccc3n2Cc2ccccc2)cc1 | broth dilution | ATCC29213 MSSA |  | 64 µg/mL
O=C(O)CN1C(=O)/C(=C/c2ccc(-c3ccc(N(c4ccccc4)c4ccccc4)cc3)cc2)SC1=S | broth dilution | ATCC43300 |  | 3.9 µg/mL
CC(C)(O/N=C(\C(=O)N[C@@H]1C(=O)N2C(C(=O)[O-])=C(C[n+]3ccccc3)CS[C@H]12)c1csc(N)n1)C(=O)O |  | MRSA | 18 h | > 128 µg/mL
c1cncc(-c2nc3ccccc3[nH]2)c1 | broth dilution | ATCC29213 MSSA |  | 128 µg/mL
CC(C)Oc1c(NC(=O)c2ccc(NC(=O)[C@H](CC(N)=O)NC(=O)c3ccc(CNC(=O)c4ccc(C#N)cc4)cc3)cc2)ccc(C(=O)Nc2ccc(C(=O)O)cc2)c1O |  | ATCC29213 |  | > 64 µg/mL
COC(=O)/C(C#N)=C1\Nc2ccccc2O1 |  |  |  | > 128 µg/mL
C[C@@H](Oc1cc(-n2cnc3ccc(CN4CCN(C)CC4)cc32)sc1C(N)=O)c1ccccc1C(F)(F)F |  | NCTC8325 |  | > 30 µM
CSc1ccc(-c2nc3ccc(C)cc3n2Cc2ccccc2)cc1 | broth dilution | ATCC29213 MSSA |  | 128 µg/mL
CN[C@H](CC(C)C)C(=O)N[C@H]1C(=O)N[C@@H](CC(N)=O)C(=O)N[C@H]2C(=O)N[C@H]3C(=O)N[C@H](C(=O)N[C@H](C(=O)O)c4cc(O)cc(O)c4-c4cc3ccc4O)[C@H](O)c3ccc(c(Cl)c3)Oc3cc2cc(c3O[C@@H]2O[C@H](CO)[C@@H](O)[C@H](O)[C@H]2O[C@H]2C[C@](C)(N)[C@H](O)[C@H](C)O2)Oc2ccc(cc2Cl)[C@H]1O | broth dilution | ATCC29213 |  | 1 µg/mL
CC(C)Oc1c(NC(=O)c2ccc(NC(=O)[C@H](CC(N)=O)NC(=O)c3ccc(NC(=O)c4ccc(C#N)cc4)cc3)cc2)ccc(C(=O)Nc2cccc(C(=O)O)c2)c1O |  | ATCC29213 |  | 2 µg/mL
CC1(C)S[C@@H]2[C@H](NC(=O)[C@H](N)c3ccccc3)C(=O)N2[C@H]1C(=O)O | broth dilution | 745524 |  | 4 µg/mL
COc1c(C)c(OC)c(C(=O)/C=C/c2ccccc2)c(OC)c1C | broth dilution | ATCC25923 |  | 5000 µg/mL
